Rows were chosen to be rich in hits. Some 2.2% of all compounds tested hit in one or more screens of this group.
TDP2 inh = TDP2 (human) inhibition, absorbance primary screen. inhibition, % at 12.8 µM. hit rate 0.34% among 370,000. recombinant TDP2, T5PNP hydrolysis, p-nitrophenol absorbance 415 nm. O95551;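 active = inhibition above the mean of all tested compounds plus 3 SD, set per campaign, cut at about 25% in these data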
Target sequence (O95551 whole entry, looked up): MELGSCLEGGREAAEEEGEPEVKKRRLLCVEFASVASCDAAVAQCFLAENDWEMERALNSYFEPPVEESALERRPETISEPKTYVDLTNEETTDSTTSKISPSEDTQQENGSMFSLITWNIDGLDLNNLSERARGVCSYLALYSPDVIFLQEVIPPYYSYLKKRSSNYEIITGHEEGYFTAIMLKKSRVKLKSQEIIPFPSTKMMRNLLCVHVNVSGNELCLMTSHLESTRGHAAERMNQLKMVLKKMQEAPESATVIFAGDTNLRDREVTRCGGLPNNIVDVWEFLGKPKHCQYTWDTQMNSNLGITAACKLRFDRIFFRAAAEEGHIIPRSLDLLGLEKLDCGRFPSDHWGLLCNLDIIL
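Material: recombinant human TDP2; quantity: TDP2 enzyme at 120 nM final; medium: Tris-HCl pH 7.5 with MgCl2; compound: single concentration, 12.8 µM nominal, with 1% DMSO; incubation: 2 h enzyme incubation at 37 °C; signal: epi absorbance; measure: percent inhibition; benchmarks: high control without enzyme, low control DMSO plus TDP2; repeats: singlicate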
TCR CD3 inh = human TCR-CD3 binding inhibition. TAMRA-labeled TCR probe fluorescence, biochemical. hit rate 0.37% among 360,000. inhibition, % at 9.4 µM. AID 651800; in the data active = inhibition above about 19%;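 note: recombinant mutant TCR 2C K166C tagged with TAMRA read by polarization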
ABHD4 inh = ABHD4 (mouse) inhibition, primary FP screen; Q8VD66; purified mABHD4, FP-Rh probe fluorescence polarization; inhibition, % at 8.92 µM; hit rate 0.54% among 370,000; AID 720543;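 active = inhibition exceeding the mean over every tested compound plus 3 SD, cut at about 30% in these data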
Target sequence (Q8VD66 whole entry, looked up): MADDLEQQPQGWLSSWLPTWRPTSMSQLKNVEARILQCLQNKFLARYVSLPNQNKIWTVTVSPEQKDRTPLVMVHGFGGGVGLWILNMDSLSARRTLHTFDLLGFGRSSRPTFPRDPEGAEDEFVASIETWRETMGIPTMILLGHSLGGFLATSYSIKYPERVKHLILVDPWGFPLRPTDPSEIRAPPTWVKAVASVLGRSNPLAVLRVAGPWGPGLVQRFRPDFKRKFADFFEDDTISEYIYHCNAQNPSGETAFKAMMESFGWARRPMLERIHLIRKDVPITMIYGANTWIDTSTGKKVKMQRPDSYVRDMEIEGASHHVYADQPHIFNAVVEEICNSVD
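Assay system: Wild-type mouse ABHD4 protein | Medium: HEPES pH 7.0 buffer, 150 mM NaCl, 0.01% Pluronic F-127 | Incubation: Enzyme–compound pre-incubation 45 min, then probe 60 min, both 25 °C | Technique: Fluorescence polarization with parallel and perpendicular emission, 525/598 nm | Evaluation: % inhibition of FP-Rh probe binding versus controls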
LEDGF integ inh = blocks HIV-1 LEDGF/p75-dependent DNA integration; TR-FRET IN-LEDGF/p75 DNA integration, Eu/Cy5; hit rate 0.64% among 370,000; AID 743269; inhibition, % at 3.7 µM;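 active = inhibition above the screen-wide mean plus 3 SD, cut at about 13% in these data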;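 note: signal is the Cy5 over europium emission ratio at 671 and 618 nm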
HTRA1 inhibitor = HTRA1 (human) protease inhibition. Q92743. recombinant HTRA1, FP-rhodamine activity-based probe, fluorescence polarization. inhibition, % at 5.96 µM. hit rate 0.5% among 340,000. AID 504803; in the data active = inhibition above about 36%
SIAE inh = blocks human sialic acid acetylesterase. inhibition, % at 9.66 µM. hit rate 0.69% among 370,000. AID 1053197. SIAE FP-Rh probe binding, fluorescence polarization. Q9HAT2;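 active = inhibition above a cutoff: mean of compounds within the control limits plus 3 SD of those, cut at about 17% in these data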
TDP2 inh conf = human TDP2 inhibition, confirmation. shares compounds with TDP2 inh. recombinant human TDP2, absorbance read-out. inhibition, % at 12.8 µM. hit rate 22% among 1,100. AID 743263; in the data active = inhibition above about 25%
A number is an active result; 0 = inactive; - = no result shown.

SMILES | TDP2 inh | TCR CD3 inh | ABHD4 inh | LEDGF integ inh | HTRA1 inhibitor | SIAE inh | TDP2 inh conf
COc1ccccc1/C=C/c1nc(S(=O)(=O)c2ccccc2)c(N2CCC(C(N)=O)CC2)o1 | 26 | 0 | 0 | 0 | 0 | 0 | 0
O=C(Nc1ccccc1N1CCOCC1)C1=NN(c2c(F)c(F)cc(F)c2F)C(=O)CC1 | 0 | 0 | 0 | 0 | 0 | 0 | -
CN(C)CCOC(=O)c1ccc2[nH]c3c(c2c1)CSCC3 | 24.8 | 0 | 0 | 0 | 0 | 0 | 0
Cc1cc(=O)n(-c2ccccc2Cl)[nH]1 | 59.0 | 0 | 0 | 0 | 0 | 0 | 0
CN(C)C(CNC(=O)c1ccc(NS(=O)(=O)c2ccc(F)cc2)cc1)c1ccco1 (configuration not stated) | 27.2 | 0 | 0 | 0 | 0 | 0 | 0
O=C(NCCc1ccccc1F)c1cc2ccccn2n1 | 0 | - | 0 | 0 | - | 0 | -
O=C(NC1(O)C(=O)c2ccccc2C1=O)c1ccccc1 | 54 | 0 | 0 | 0 | 0 | 0 | 84
CC(C)CC(=O)N1CCN(Cc2ccc(Cl)cc2)CC1 | 26.2 | 0 | 0 | 0 | 0 | 0 | 0
COc1ccc(/C=N\NC(=O)Cc2cccn2C)cc1OCc1ccccc1 | 0 | - | 0 | 0 | - | 0 | -
CCCC(=O)NC(c1ccco1)c1c(O)ccc2ccccc12 (configuration not stated) | 0 | 0 | 0 | 0 | 0 | 0 | -
Cc1ccc(C(=O)NC2CCCCN(Cc3ccccc3C)C2=O)cc1 (configuration not stated) | 0 | - | 0 | 0 | - | 0 | -
CCN(CC)S(=O)(=O)c1ccc2oc(SCC(=O)Nc3cc(C)on3)nc2c1 | 41.0 | 0 | 0 | 0 | 0 | 0 | 0
Cc1ccc(C(=O)NCCONC(=O)c2ccc(C)cc2)cc1 | 25 | 0 | 0 | 0 | 0 | 0 | 0
O=C(NCc1cccs1)C1CCN(S(=O)(=O)c2cccc3ccccc23)CC1 | 0 | - | 0 | 0 | - | 0 | -
CCCCOCC1CN(CCCC)S(=O)(=O)c2c(cccc2N2CCCC2)O1 (configuration not stated) | 0 | 0 | 0 | 0 | - | 0 | -
O=C(O)c1cccc(NC(=O)c2cccc(S(=O)(=O)Nc3cccc([N+](=O)[O-])c3)c2)c1 | 0 | 0 | 0 | 0 | 0 | 0 | -
Cn1c(=O)oc2cc(S(=O)(=O)N3CCN(c4cccc(C(F)(F)F)c4)CC3)ccc21 | 0 | - | 0 | 0 | - | 0 | -
Cc1[nH]n(-c2ccccc2)c(=O)c1/C=N/c1nn[nH]n1 | 27 | 0 | 0 | 0 | - | 0 | 0
Cc1nc2scc(C)n2c(=O)c1S(=O)(=O)NCc1ccc(F)cc1 | 25 | 0 | 0 | 0 | 0 | 0 | 0
Cc1ccccc1N(C)C(=O)CN1CCN(c2nc(-c3ccccc3)cs2)CC1 | 0 | - | 0 | 0 | - | 0 | -
CCC(C)C(NS(=O)(=O)c1ccc(C)cc1)C(=O)NCCCN1CCOCC1 (configuration not stated) | 0 | 0 | 0 | 0 | 0 | 0 | -
COC(=O)[C@]12C[C@H](CC(=O)N3CCN(C(=O)C4CC4)CC3)C(=O)N(Cc3ccc(Cl)cc3Cl)C1=C[C@H](C(C)(C)C)O[C@@H]2C | 0 | - | 0 | 0 | - | 0 | -
C#CCOCCOCCOCCNc1nc(N2CCOCC2)nc(N2CCN(C(=O)[C@H](CCC(=O)O)n3cc(C(N)CO)nn3)CC2)n1 (some centres not stated) | 0 | - | 0 | 0 | - | 0 | -
C=CCn1c(COc2ccc(Cl)cc2)nnc1SCC(=O)c1ccc(-c2ccccc2)cc1 | 0 | - | 0 | 0 | - | 0 | -
Cc1cc(C)c(S(=O)(=O)N2CCN(C(=O)c3ccc4c(c3)OCO4)CC2)c(C)c1 | 28.7 | 0 | 0 | 0 | 0 | 0 | 0
SMILES | TDP2 inh | TCR CD3 inh | ABHD4 inh | LEDGF integ inh | HTRA1 inhibitor | SIAE inh | TDP2 inh conf
Cc1nn(-c2ccccc2)c2c1C(c1ccco1)C(C#N)=C(N)O2 (configuration not stated) | 0 | 0 | 0 | 0 | 0 | 0 | -
CC(=O)N1CCN(C(=O)CCc2nnc(CCCCc3ccccc3)o2)CC1 | 0 | 0 | 0 | 0 | 0 | 0 | -
Nc1cc(S(=O)(=O)O)cc([N+](=O)[O-])c1O | 50 | 0 | 0 | 44 | 0 | 0 | 0
CC(CCCC(C)(C)O)NC(=O)c1ccc2oc(CCc3ccccc3)nc2c1 (configuration not stated) | 0 | 0 | 0 | 0 | 0 | 0 | -
COc1cccc(NC(=O)c2cccc(C(=O)Nc3cccc(OC)c3)n2)c1 | 25 | 0 | 0 | 0 | 0 | 0 | 0
Cc1ccc(NC(=O)CN2C(=O)NC3(CCc4ccccc43)C2=O)cc1S(=O)(=O)N1CCCCC1 (configuration not stated) | 90 | 0 | 0 | 0 | 0 | 0 | 0
COC(=O)/C=C1/SC(=NC(=O)c2ccc(Cl)cc2)NC1=O | 25 | 0 | 0 | 0 | 0 | 0 | 0
C[C@H]1[C@@H](OC(=O)NC2CCCCC2)CC[C@@]23CCCN2C(=O)CCC[C@@H]13 | 0 | - | 0 | 0 | - | 0 | -
Cc1cc(NC(=O)CSc2nc3cc(Cl)ccc3o2)no1 | 0 | 0 | 0 | 0 | 0 | 0 | -
C[C@@H]1[C@H](c2ccccc2)OC(O)([C@H](Cc2ccccc2)NC(=O)OC(C)(C)C)CN1C (some centres not stated) | 0 | - | 0 | 0 | - | 0 | -
Cc1c(CN2CCN(c3ncc(Cc4ccccc4)cn3)CC2)c(=O)n(-c2ccccc2)n1C | 0 | 0 | 0 | 0 | - | 0 | -
Cc1cc(C)c(C#N)c(N2CCN(c3ccc(F)cc3)CC2)n1 | 36 | 0 | 0 | 0 | 0 | 0 | 0
CN(C)c1cccc(C(=O)OCC(=O)NC2CCCC2)c1 | 26 | 0 | 0 | 0 | 0 | 0 | 0
O=C(Cc1c[nH]c2ccccc12)Nc1ccc(Nc2cccnc2)c(-c2cccc(Cl)c2)c1 | 0 | 0 | 0 | 0 | - | 0 | -
COc1ccc(CCN(C(=S)Nc2ccccc2)C2CC(=O)N(c3ccccc3)C2=O)cc1 (configuration not stated) | 0 | 0 | 0 | 0 | 0 | 0 | -
Cc1cccc(C)c1NC(=O)c1c(O)c2ccccc2[nH]c1=O | 0 | 0 | 0 | 0 | 0 | 0 | -
O=C(O)[C@@H]1CCCN1C(=O)CCc1c[nH]c2ccccc12 | 25 | 0 | 0 | 0 | 0 | 0 | 0
CCOCCCNC(=O)c1cc(Sc2ccc(F)cc2)nc2ccccc12 | 0 | 0 | 0 | 0 | 0 | 0 | -
